Here are results for 12 compounds from publication PMC7315603 (ACS Omega, 2020).

In series [1] the test system is P. falciparum strain 3D7. The series can be described thus: microbe, parasite or virus in culture. The settings on record: Plasmodium falciparum, 3D7, read-out: IC50 (P. falciparum 3D7).
For another series, the system named is Mycobacterium vaccae. The series can be described thus: MIC against Mycobacterium vaccae, microplate alamar blue broth dilution assay. The class given is cell-based. (Alamar Blue is a resazurin reagent that responds to reducing activity.)
The next series addresses human serum albumin (Homo sapiens, UniProt P02768). Description: Human serum albumin binding. Type of series: in vitro ADME.
Series [2] can be described thus: Intrinsic microsomal clearance, human liver microsomes. The settings on record: for intrinsic microsomal clearance (Clint), human: human liver microsomes. Type of series: in vitro ADME.
The nature of series [3]: Intrinsic microsomal clearance, mouse liver microsomes. Type of series: in vitro ADME. The settings on record: for intrinsic microsomal clearance (Clint), mouse: mouse liver microsomes. In general terms: Liver microsomes are a subcellular fraction often used to study metabolism.
A short description of series [4]: Plasma stability, human plasma. Type of series: in vitro ADME. To be noted: 2 h incubation at 37 °C. In outline: (§1)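 Test compound incubated in human or mouse plasma for 2 h at 37 °C. The amount of compound remaining afterward was quantified and reported as percent remaining.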
Series [5] is described as follows: Plasma stability, mouse plasma. The class given is in vitro ADME. In outline: as §1
The nature of series [6]: Kinetic aqueous solubility. The class given is physicochemical.
Another series deals with M. tuberculosis H37Rv. To be noted: drug-susceptible Mtb H37Rv; 6 days + 48 h resazurin.
Series [7] concerns P. falciparum strain 3D7. The settings on record: strain 3D7, 3 h.
In the next series the test system is M. tuberculosis H37Ra. To be noted: natural product; cited from earlier work.
In a further series the test system is Plasmodium falciparum. The settings on record: natural product; cited from earlier work.

The term pIC50 denotes the IC50 on a negative log10 scale, so that one unit is a factor of ten. The term share remaining denotes the share of the starting amount still present when the sample was taken. A low value points to a greater loss. Broadly, the kinetic solubility is solubility judged after dilution from a stock solution rather than from solid.

pIC50: −log10 of the molar value. ≈ marks a conversion by molar mass, not a printed value. Where “and” joins values, the source holds several entries; their conditions need not be identical. Equal values may be shown once. Read-outs that look alike come from different tables or passages of the source. Where a SMILES comes first, the peptide text is derived from it. [ ]: non-standard residue; d: D form. dPhe(4-Cl) = N[C@H](Cc1ccc(Cl)cc1)C(=O)O; aIle = CC[C@@H](C)[C@H](N)C(=O)O; dPhLac = O=C(O)[C@H](O)Cc1ccccc1; Sar = CNCC(=O)O

Sequence of human serum albumin (P02768 25-609): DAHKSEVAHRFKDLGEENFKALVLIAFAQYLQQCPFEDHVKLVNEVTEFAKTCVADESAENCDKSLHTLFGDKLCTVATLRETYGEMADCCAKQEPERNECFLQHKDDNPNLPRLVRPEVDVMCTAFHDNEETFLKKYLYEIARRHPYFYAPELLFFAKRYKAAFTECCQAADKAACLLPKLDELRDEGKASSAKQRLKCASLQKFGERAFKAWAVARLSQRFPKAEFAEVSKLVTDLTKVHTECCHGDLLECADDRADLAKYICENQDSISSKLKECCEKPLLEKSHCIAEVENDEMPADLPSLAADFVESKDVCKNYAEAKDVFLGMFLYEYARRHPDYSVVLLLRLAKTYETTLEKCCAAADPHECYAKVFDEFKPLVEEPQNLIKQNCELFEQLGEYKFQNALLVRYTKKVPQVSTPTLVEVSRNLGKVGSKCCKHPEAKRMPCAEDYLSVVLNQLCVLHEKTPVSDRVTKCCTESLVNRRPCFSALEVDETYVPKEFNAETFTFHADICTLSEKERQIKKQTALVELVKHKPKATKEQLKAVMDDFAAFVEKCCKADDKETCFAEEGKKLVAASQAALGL

`CCN(CC)CCCC(C)Nc1ccnc2cc(Cl)ccc12` (centres unmarked) [CQ, chloroquine]: the pIC50 with P. falciparum strain 3D7 [1] was 8.30.
As for `CC[C@@H](C)[C@@H]1NC(=O)[C@@H](Cc2ccccc2)OC(=O)CN(C)C(=O)[C@H]([C@H](C)CC)NC(=O)[C@@H](Cc2ccccc2)OC(=O)CN(C)C1=O` [Compound 9] (cyclo([Sar][dPhLac][aIle][Sar][dPhLac][aIle])), the negative-log IC50 (pIC50) is under 4.00. In the series with Mycobacterium vaccae, the “MIC (M. vaccae)” value worked out at 18.8 µM (≈ 12.5 µg/mL). Also, the “% human serum albumin binding (%HSA)” value at human serum albumin is recorded as 88%. In addition, in series [2], the “stability in human microsomes (in words)” value is “moderate stability” and the “intrinsic microsomal clearance (Clint), human” value was 46.53 mL/(min g) tissue. For the same compound, in series [3], the “stability in mouse microsomes (in words)” value is “low stability” and the “intrinsic microsomal clearance (Clint), mouse” value was 38.3 mL/(min g) tissue. The “plasma stability (% remaining), human plasma” value in [4] was 103%. Moreover, the share remaining at 2 h in series [5] was 18%. In series [6], this compound returned a kinetic solubility of over 180 µg/mL. For the same compound, the “MIC (Mtb H37Rv)” value with M. tuberculosis H37Rv was over 80 µM. The pIC50 in the series with P. falciparum strain 3D7 [7] was 5.64.
`CC(C)C[C@@H]1NC(=O)[C@@H](Cc2ccccc2)OC(=O)CN(C)C(=O)[C@H](CC(C)C)NC(=O)[C@@H](Cc2ccccc2)OC(=O)CN(C)C1=O` [Compound 10] (cyclo(L[Sar][dPhLac]L[Sar][dPhLac])) registered a solubility (kinetic) in series [6] of over 180 µg/mL.
Compound `CC(C)[C@@H]1NC(=O)[C@@H](Cc2ccccc2)OC(=O)CN(C)C(=O)[C@H](C(C)C)NC(=O)[C@@H](Cc2ccccc2)OC(=O)CN(C)C1=O` [Compound 11] (cyclo([Sar][dPhLac]V[Sar][dPhLac]V)) gave a pIC50 of under 4.00. The kinetic solubility in [6] turned out to be 80 µg/mL (≈ 126 µM). Besides, the negative logarithm of the IC50 (pIC50) in the series on P. falciparum strain 3D7 [7] is 5.12.
Compound `CN1CC(=O)O[C@H](Cc2ccccc2)C(=O)NCC(=O)N(C)CC(=O)O[C@H](Cc2ccccc2)C(=O)NCC1=O` [Compound 12] (cyclo(G[Sar][dPhLac]G[Sar][dPhLac])) showed a pIC50 of under 4.00. Besides, on human serum albumin, the “% human serum albumin binding (%HSA)” value was 54.7%. Moreover, the “intrinsic microsomal clearance (Clint), human” value in series [2] is listed as 34.00 mL/(min g) tissue. Further, the “intrinsic microsomal clearance (Clint), mouse” value in [3] is listed as 52.00 mL/(min g) tissue. The compound also displayed a fraction remaining at 2 h in series [5] of 0%. In addition, the kinetic solubility in series [6] stood at 81 µg/mL (≈ 147 µM). This compound also had a pIC50 in the series on P. falciparum strain 3D7 [7] of 4.70.
In turn, `CC[C@H](C)[C@@H]1NC(=O)[C@@H](Cc2ccccc2)OC(=O)CNC(=O)[C@H]([C@@H](C)CC)NC(=O)[C@@H](Cc2ccccc2)OC(=O)CNC1=O` [Compound 13] (cyclo(G[dPhLac]IG[dPhLac]I)) gave a pIC50 of under 4.00. At human serum albumin, the “% human serum albumin binding (%HSA)” value is given as 91.02%. For the same compound, in [2], the “intrinsic microsomal clearance (Clint), human” value is 32.80 mL/(min g) tissue. Further, the “intrinsic microsomal clearance (Clint), mouse” value in series [3] is 65.90 mL/(min g) tissue. The compound further showed a fraction remaining at 2 h in series [5] of 0%. In addition, in [6], the kinetic solubility was 6 µg/mL (≈ 9.42 µM). Moreover, the pIC50 in the series on P. falciparum strain 3D7 [7] was 4.86.
In turn, `CC(C)[C@@H]1NC(=O)[C@@H](Cc2ccccc2)NC(=O)CN(C)C(=O)[C@H](C(C)C)NC(=O)[C@@H](Cc2ccccc2)NC(=O)CN(C)C1=O` [Compound 15] (cyclo([Sar][dF]V[Sar][dF]V)) had a pIC50 of under 4.00. Also, in series [2], the “intrinsic microsomal clearance (Clint), human” value was 3.60 mL/(min g) tissue. Also, the “intrinsic microsomal clearance (Clint), mouse” value in series [3] is on record as 7.52 mL/(min g) tissue. The compound also showed a pIC50 with P. falciparum strain 3D7 [7] of 5.11.
On to `CC[C@@H](C)[C@@H]1NC(=O)[C@@H](Cc2ccccc2)NC(=O)CN(C)C(=O)[C@H]([C@H](C)CC)NC(=O)[C@@H](Cc2ccccc2)NC(=O)CN(C)C1=O` [Compound 16] (cyclo([Sar][dF][aIle][Sar][dF][aIle])), for which the negative logarithm of the IC50 (pIC50) is under 4.00. Also, the “intrinsic microsomal clearance (Clint), human” value in [2] was 18.90 mL/(min g) tissue. The “intrinsic microsomal clearance (Clint), mouse” value in series [3] was 47.71 mL/(min g) tissue. This compound also gave a pIC50 with P. falciparum strain 3D7 [7] of 5.66.
For `CC[C@@H](C)[C@@H]1NC(=O)[C@@H](Cc2ccc(Cl)cc2)NC(=O)CN(C)C(=O)[C@H]([C@H](C)CC)NC(=O)[C@@H](Cc2ccc(Cl)cc2)NC(=O)CN(C)C1=O` [Compound 17] (cyclo([Sar][dPhe(4-Cl)][aIle][Sar][dPhe(4-Cl)][aIle])), the negative-log IC50 (pIC50) was 4.59. Moreover, the “% human serum albumin binding (%HSA)” value at human serum albumin was 95% and 95.24%. Besides, the solubility (kinetic) in series [6] is 34 µg/mL (≈ 46.5 µM). Moreover, the pIC50 in the series on P. falciparum strain 3D7 [7] was 5.74.
With `CC[C@@H](C)[C@@H]1NC(=O)[C@@H](Cc2ccc(OC)cc2)NC(=O)CN(C)C(=O)[C@H]([C@H](C)CC)NC(=O)[C@@H](Cc2ccc(OC)cc2)NC(=O)CN(C)C1=O` [Compound 18] (cyclo([Sar][dY](Me)[aIle][Sar][dY](Me)[aIle])), the negative logarithm of the IC50 (pIC50) is under 4.00. Further, the “% human serum albumin binding (%HSA)” value on human serum albumin was 77.2%. Also, in series [2], the “intrinsic microsomal clearance (Clint), human” value is reported as 8.18 mL/(min g) tissue. In addition, the “intrinsic microsomal clearance (Clint), mouse” value in [3] is reported as 13.25 mL/(min g) tissue. Also, in series [6], the kinetic solubility turned out to be 124 µg/mL (≈ 172 µM). This compound also gave a negative logarithm of the IC50 (pIC50) with P. falciparum strain 3D7 [7] of 5.39.
Turning to `CC[C@@H](C)[C@@H]1NC(=O)[C@@H](CC(C)C)NC(=O)CN(C)C(=O)[C@H]([C@H](C)CC)NC(=O)[C@@H](CC(C)C)NC(=O)CN(C)C1=O` [Compound 19] (cyclo([dL][aIle][Sar][dL][aIle][Sar])), at human serum albumin, the “% human serum albumin binding (%HSA)” value was 37% and 37.15%. The “intrinsic microsomal clearance (Clint), human” value in series [2] is 6.07 mL/(min g) tissue. For the same compound, the “intrinsic microsomal clearance (Clint), mouse” value in series [3] is reported as 5.79 mL/(min g) tissue. The fraction remaining at 2 h in series [5] stood at 88%. Also, the kinetic solubility in series [6] was at least 184 µg/mL.
Take hirsutellide A: the “MIC (M. tuberculosis H37Ra)” value in the series with M. tuberculosis H37Ra is 6 to 12 µg/mL. Besides, in the series on Plasmodium falciparum, the “IC50 (Plasmodium falciparum)” value was 2.8 µg/mL.
